The target of the assay is Replicase polyprotein 1ab (Severe acute respiratory syndrome coronavirus 2) (UniProt P0DTD1). Kind of assay: Inhibition of SARS-CoV-2 main protease at 50 uM using Dabcy1-KTSAVLQSGFRKM-E-Edans-NH2 as substrate incubated for 10 mins followed by substrate addition by FRET assay relative to control. The essentials: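 Mpro, 0.5 µM final, in pH 7.3 buffer (20 mM Tris-HCl, 100 mM NaCl, 1 mM EDTA, 1 mM DTT) preincubated with compound (50 µM final, from DMSO stock) at 37 °C for 10 min. Reaction started with FRET substrate solution at 20 µM. Read ex 360/em 460 nm. Inhibition is from the initial linear ΔRFU/s versus a DMSO-only control. Triplicate, mean ± SD.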
A word on the inhibition: it is the percentage by which the read-out fell short of the control. High values mean a strong effect, low ones a weak effect. Turning to `O=C(NCc1ccc2c(c1)OCO2)c1ccc2nc3[nH]c4ccccc4c3nc2c1`, the inhibition stood at 35.6%.
The same measure for `Fc1ccc([C@H]2Oc3ccccc3[C@H]3CC(c4ccc5c(c4)OCO5)=NN32)cc1`: 6.87%; for `O=C(c1cc2nccc(-c3ccc4ccccc4c3)n2n1)N1CCN2CCC[C@H]2C1`: 9.38%; for `Cc1ccc(-n2nc(C)c3c(C)cc(OCc4ccc5nonc5c4)nc32)cc1`: 5.26%.
As for `Cn1c2ccccc2c2cc([C@@H]3N[C@H](C(=O)O)Cc4c3[nH]c3ccccc43)ccc21`, the figure is 6.54%; as for `O=C(CN1C(=O)c2ccccc2N2C(=O)c3ccccc3[C@H]12)Nc1cccc(O)c1`, 5.21%; as for `CC(=O)N1N=C(c2cc(-c3ccccc3)nc3ccccc23)O[C@H]1c1ccccc1`, 14.3%.
Consider `Cc1cccc(Nc2nc(C(=O)N3CCc4ccccc43)nc3ccccc23)c1`, for which the inhibition was determined as 45.7%.
The same measure for `O=C(c1ccc2ccccc2n1)N1CCc2c(nc(-c3ccccc3)[nH]c2=O)C1`: 1.16%; for `Cc1cc(C)nc(-n2nc(C)c3c2NC(=O)C[C@@H]3c2ccc3ccccc3c2)n1`: 7.54%.
Turning to `Cc1ccc2c(c1)NC1(CCN(C(=O)Cc3ccc(F)cc3)CC1)c1cccn1-2`, the inhibition is 6.29%.
The same measure for `O=c1oc2ccccc2c(O)c1[C@H]1c2ncccc2-c2c1c(=O)oc1ccccc21`: 8.23%.
As for `CC1=NN(c2ccc3ccccc3c2)C(=O)/C1=C1/C(=O)Nc2ccc(Cl)cc21`, the figure is 16.6%; as for `Cc1cccc2[nH]c([C@H]3CCCN(C(=O)c4nc5ccccn5c4F)C3)nc12`, 11.1%.
As for `Cn1c2ccccc2c(=O)c2c1nc(Cc1ccccc1)n1c3ccccc3nc21`, the figure is 7.42%.
In the case of `Cc1cccc2cc(-c3c4cn[nH]c4nc4c3oc3c(O)c(O)ccc34)c(=O)[nH]c12`, the inhibition was 76.6%.
The same measure for `O=C1C[C@H](c2ccc(Cl)cc2)N2N=C(N3C(=O)[C@H]4CCCC[C@H]4C3=O)NC2=N1`: 8.84%.

For the origin of these results see ChEMBL document CHEMBL4814039, “Identification of non-covalent SARS-CoV-2 main protease inhibitors by a virtual screen of commercially available drug-like compounds” (Bioorg Med Chem Lett, 2021).
